We go through 35 molecules from ChEMBL document CHEMBL3822403, “Discovery, Optimization, and Biological Evaluation of Sulfonamidoacetamides as an Inducer of Axon Regeneration” (J Med Chem, 2016).

Data set [1] deals with Hippocampal neurone. Kind of data set: Induction of neurite outgrowth in Sprague-Dawley rat primary hippocampal neurons after 48 hrs by DAPI staining based confocal fluorescence image analyzer. It is filed as functional. A digest of the protocol: (§1)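 E18 Sprague-Dawley rat hippocampus and cortex dissociated separately, seeded at 2,000 cells/well in Neurobasal/B27 with 2 mM glutamate; after 24 h treated 48 h. Fixed, stained anti-βIII tubulin with DAPI nuclei; four fields per well imaged at 10x, neurite total length per neuron; mean ± SD, n=3.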

Data set [2] relates to P19. Kind of data set: Induction of neurite outgrowth in mouse P19 cells transfected with neuroD2 at 10 uM after 48 hrs by DAPI staining based confocal fluorescence image analyzer relative to control. It is filed as functional. A digest of the protocol:
(§2)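 P19 cells transfected with NeuroD2 cDNA, replated 12 h later at 8,000 cells/well in MEM, 5% FBS, 1 mM pyruvate, 2 mM glutamate; after 24 h compound exposure 48 h. βIII tubulin immunofluorescence with DAPI, four fields/well imaged at 10x, neurite outgrowth relative to DMSO-treated cells.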

The test system of data set [3] is Cerebral cortex neuron. Put plainly: Induction of neurite outgrowth in Sprague-Dawley rat primary cortical neurons at 1 to 10 uM after 48 hrs by DAPI staining based confocal fluorescence image analyzer. It is filed as functional, cell-based. In short, it runs like this:
as §1

Data set [4] has as its system Rattus norvegicus. Kind of data set: Induction of axonal outgrowth of RGC in Sprague-Dawley rat optic nerve injury model assessed as regeneration of 500 to 1500 um crushed optic nerves at 0.22 ug/eye administered intravitreously once in 4 days for 3 weeks by measuring optic nerve injury by GAP-43 expression based microscopy (reference value: 0.22 +/- 0.081). It is filed as functional.

The nature of data set [5]: Metabolic stability in mouse liver S9 fraction assessed as compound remaining after 30 mins. It is filed as ADME, subcellular. The conditions noted are these: read-out: Stability.
The subject of data set [6] is P19. Put plainly: Induction of neurite outgrowth in mouse P19 cells transfected with neuroD2 at 10 to 20 uM after 48 hrs by DAPI staining based confocal fluorescence image analyzer relative to control. The format is functional. A digest of the protocol:
as §2

In data set [7] the test system is P19. Kind of data set: Induction of neurite outgrowth in mouse P19 cells transfected with neuroD2 <1 uM after 48 hrs by DAPI staining based confocal fluorescence image analyzer relative to control. The format is functional, cell-based. A digest of the protocol: as §2

The source made the active and inactive calls. The rule behind the calls is not given here.

With `COc1ccccc1N(CC(=O)Nc1ccccc1)S(=O)(=O)c1ccc(C)cc1`, the outcome in data set [1] and in data set [3] was Active. For the same molecule, the “fold change (FC)” value in data set [2] is recorded as 2.
As to `COc1ccncc1NC(=O)CN(c1ccccc1OC)S(=O)(=O)c1ccc(C)cc1`, the result in data set [1] and in data set [3] was Active. Further, the Activity in data set [4] is 0.7. Also, the remaining at 0.5 h in data set [5] came to 61.2%. The “fold change (FC)” value in data set [2] stood at 4.2.
Turning to `CCOc1ccccc1NC(=O)CN(c1ccccc1C)S(=O)(=O)c1ccc(C)cc1`, the result in data set [1] and in data set [3] was Active. The “fold change (FC)” value in data set [2] is given as 2.6.
As to `CCc1ccccc1NC(=O)CN(c1ccccc1OC)S(=O)(=O)c1ccc(C)cc1`, the result in data set [1] was Active. In addition, the “fold change (FC)” value in data set [2] worked out at 0.8.
With `COc1ccc(CCN(C)CCCC(C#N)(c2ccc(OC)c(OC)c2)C(C)C)cc1OC` (stereo not drawn) [VERAPAMIL], in data set [5], the remaining at 0.5 h worked out at 23.1%.
Take `COc1ccccc1N(CC(=O)Nc1ccc2ncccc2c1)S(=O)(=O)c1ccc(C)cc1`: the result in data set [1] and in data set [3] was Active. Besides, in data set [2], the “fold change (FC)” value was 1.
Turning to `CCOc1ccccc1NC(=O)CN(c1ccccc1)S(=O)(=O)c1ccc(C)cc1`, the outcome in data set [1] and in data set [3] was Active. In addition, the “fold change (FC)” value in data set [2] stood at 2.5.
As for `COc1ccncc1NC(=O)CN(c1ccccc1OC)S(=O)(=O)c1ccc(SC)cc1`, the outcome in data set [1] and in data set [3] was Active. The “fold change (FC)” value in data set [2] came out at 3.9.
Regarding `COc1ccccc1N(CC(=O)Nc1cccnc1OC(C)C)S(=O)(=O)c1ccc(C)cc1`, the result in data set [1] and in data set [3] was Active. Besides, the “fold change (FC)” value in data set [2] was 2.3.
In the case of `CCOc1ccccc1NC(=O)CN(c1cccc(OC)c1)S(=O)(=O)c1ccc(C)cc1`, the result in data set [1] and in data set [3] was Active. For the same molecule, in data set [2], the “fold change (FC)” value worked out at 3.1.
In the case of `COC(=O)c1ccccc1NC(=O)CN(c1ccccc1OC)S(=O)(=O)c1ccc(C)cc1`, the outcome in data set [1] and in data set [3] was Active. Moreover, the remaining at 0.5 h in data set [5] stood at 0.3%. In addition, in data set [2], the “fold change (FC)” value is 3.
Regarding `COc1ccccc1N(CC(=O)Nc1cccnc1OC)S(=O)(=O)c1ccc(C)cc1`, the result in data set [1] and in data set [3] was Active. For the same molecule, in data set [2], the “fold change (FC)” value was found to be 2.8.
In the case of `CC(=O)Nc1ccc(O)cc1` [ACETAMINOPHEN], the remaining at 0.5 h in data set [5] came to 97.7%.
Take `COc1ccc(S(=O)(=O)N(CC(=O)Nc2cc(OC)ccc2OC)c2ccccc2OC)cc1`: the result in data set [1] and in data set [3] was Active. Moreover, in data set [5], the remaining at 0.5 h turned out to be 0.4%. Further, in data set [2], the “fold change (FC)” value worked out at 2.3.
Consider `COc1ccc(OC)c(NC(=O)CN(Cc2ccc(C)cc2)c2ccccc2OC)c1`, for which the result in data set [1] was Active.
In the case of `CCOc1ccccc1CNC(=O)CN(c1ccccc1OC)S(=O)(=O)c1ccc(C)cc1`, the result in data set [1] was Active.
As for `COc1ccc(NC(=O)CN(c2ccccc2OC)S(=O)(=O)c2ccc(Cl)cc2)c(OC)c1`, the result in data set [1] and in data set [3] was Active. In addition, the remaining at 0.5 h in data set [5] came to 0.4%. Also, in data set [2], the “fold change (FC)” value stood at 4.2.
On to `COc1ccccc1N(CC(=O)Nc1ncc[nH]1)S(=O)(=O)c1ccc(C)cc1`, for which, in data set [1], the result was Active.
On to `COc1ccncc1NC(=O)CN(c1ccccc1OC)S(=O)(=O)c1ccc(Br)cc1`, for which the outcome in data set [1] and in data set [3] was Active. Further, the “fold change (FC)” value in data set [2] stood at 3.7.
As to `COc1ccccc1N(CC(=O)Nc1ccccc1F)S(=O)(=O)c1ccc(C)cc1`, the result in data set [1] and in data set [3] was Active. For the same molecule, in data set [2], the “fold change (FC)” value turned out to be 2.1.
Turning to `COc1ccc(NC(=O)CN(c2ccccc2OC)S(=O)(=O)c2ccc(C)cc2)c(OC)c1`, the result in data set [1] and in data set [3] was Active. Also, the “fold change (FC)” value in data set [2] is 2.7.
`CCOc1ccccc1NC(=O)CN(c1ccccc1Cl)S(=O)(=O)c1ccc(C)cc1`: the result in data set [1] and in data set [3] was Active. The “fold change (FC)” value in data set [2] worked out at 2.6.
On to `CCOc1ccccc1NC(=O)CN(c1ccccc1OC)S(=O)(=O)c1ccc(C)cc1`, for which the result in data set [1] and in data set [3] was Active. The “fold change (FC)” value in data set [6] is given as 3.2. Moreover, the remaining at 0.5 h in data set [5] was found to be 0.7%. Also, the result in data set [7] was inactive.
As to `CCOc1ccccc1NC(=O)CN(c1ccccc1F)S(=O)(=O)c1ccc(C)cc1`, the result in data set [1] and in data set [3] was Active. The “fold change (FC)” value in data set [2] is on record as 2.9.
Regarding `COc1ccccc1N(CC(=O)Nc1cccc2ncccc12)S(=O)(=O)c1ccc(C)cc1`, the outcome in data set [1] and in data set [3] was Active. For the same molecule, the “fold change (FC)” value in data set [2] was 1.3.
As for `COc1ccc(OC)c(NC(=O)CN(C(=O)c2ccc(Cl)cc2)c2ccccc2OC)c1`, in data set [1], the result was Active. Moreover, in data set [2], the “fold change (FC)” value is listed as 1.
Take `COc1ccc(OC)c(NC(=O)CN(c2ccccc2OC)S(=O)(=O)c2ccc(SC)cc2)c1`: the result in data set [1] and in data set [3] was Active. Besides, the “fold change (FC)” value in data set [2] came out at 3.2.
For `CCOc1ncccc1NC(=O)CN(c1ccccc1OC)S(=O)(=O)c1ccc(C)cc1`, the outcome in data set [1] and in data set [3] was Active. The “fold change (FC)” value in data set [2] amounted to 2.1.
Regarding `COc1ccc(OC)c(NC(=O)CN(c2ccccc2OC)S(=O)(=O)c2ccc(Br)cc2)c1`, the outcome in data set [1] and in data set [3] was Active. For the same molecule, the “fold change (FC)” value in data set [2] is listed as 5.
`COc1ccccc1N(CC(=O)Nc1ccccc1Br)S(=O)(=O)c1ccc(C)cc1`: the outcome in data set [1] and in data set [3] was Active. The “fold change (FC)” value in data set [2] is 2.1.
For `COc1ccccc1N(CC(=O)Nc1nccs1)S(=O)(=O)c1ccc(C)cc1`, in data set [1], the outcome was Active.
Consider `COc1ccccc1N(CC(=O)Nc1cnc2ccccc2c1)S(=O)(=O)c1ccc(C)cc1`, for which the outcome in data set [1] and in data set [3] was Active. The “fold change (FC)” value in data set [2] came out at 3.6.
`COc1ccc(OC)c(NC(=O)CN(c2ccccc2OC)S(=O)(=O)c2ccc(F)cc2)c1`: the outcome in data set [1] and in data set [3] was Active. The “fold change (FC)” value in data set [2] is 2.5.
Regarding `COc1cccc(NC(=O)CN(c2ccccc2OC)S(=O)(=O)c2ccc(C)cc2)c1`, the outcome in data set [1] and in data set [3] was Active. The “fold change (FC)” value in data set [2] was determined as 1.8.
`COc1ccccc1N(CC(=O)Nc1ncccc1OC)S(=O)(=O)c1ccc(C)cc1`: the result in data set [1] and in data set [3] was Active. In data set [2], the “fold change (FC)” value is 1.6.
